Results from ChEMBL document CHEMBL5303300, “EUbOPEN Chemogenomics Library - Multiplex” (2023).
“And” between values parts separate entries of the source, which are not always exact repeats. Equal entries are not always repeated.

System: HEK-293T
Assay: Multiplex assay against HEK293T
Type: toxicity, cell-based
Details: human, number of replicates 2
How it was run: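 With compound added, live cells were imaged on a CQ1 microscope at 37°C and 5% CO2; staining with Hoechst33342, BioTracker Green Microtubule Cytoskeleton Dye, MitoTracker Red and Annexin V Alexa Fluor 680 had been done at seeding. The CellPathfinder machine-learning gating scheme split cells into Hoechst high-intensity objects or normal cells, normal cells into healthy, pyknosed or fragmented nuclei, and pyknosed cells into mitotic or apoptotic. The tubulin, mitochondrial-mass and membrane-permeability phenotypes are per cents of healthy-nucleus cells.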

[1] = 12 h, 1 µM, compound concentration 1 uM
[2] = 12 h, 10 µM, compound concentration 10 uM
[3] = 24 h, 1 µM, compound concentration 1 uM
[4] = 24 h, 10 µM, compound concentration 10 uM
[5] = 48 h, 1 µM, compound concentration 1 uM
[6] = 48 h, 10 µM, compound concentration 10 uM

In the case of `COc1cc(C(=O)NC2CCN(C)CC2)ccc1Nc1ncc(C(F)(F)F)c(NCc2ccc(C)cc2N(C)S(C)(=O)=O)n1.O=CO.O=CO`, the “Population Apoptotic (%)” value [1] is reported as 57% and 71%, the “Population Fragmented Nuclei (%)” value [1] is reported as 5% and 6% and the “Population Healthy Nuclei (%)” value [1] is reported as 81% and 84%. The “Population Hoechst High Intensity Objects (%)” value [1] was 13% and 16%, the “Population Membrane Permeable-Phenotype (%)” value [1] was 4% and 0% and the “Population Mitochondria Different-Phenotype (%)” value [1] was 50% and 59%. The “Population Mitotic Cells (%)” value [1] was 42% and 28%, the “Population Normal (%)” value [1] was 86% and 83% and the “Population Pyknosed Nuclei (%)” value [1] was 13% and 9%. The “Population Tubulin-Different-Phenotype (%)” value [1] was 89% and 95%, the “Total Cell Count” value [1] was 378 and 461 and the “Population Apoptotic (%)” value [2] was 86% and 89%. The “Population Fragmented Nuclei (%)” value [2] was 7% and 6%, the “Population Healthy Nuclei (%)” value [2] was 45% and 62% and the “Population Hoechst High Intensity Objects (%)” value [2] was 23%. The “Population Membrane Permeable-Phenotype (%)” value [2] was 6% and 0%, the “Population Mitochondria Different-Phenotype (%)” value [2] was 74% and 85% and the “Population Mitotic Cells (%)” value [2] was 13% and 10%. For the same molecule, the “Population Normal (%)” value [2] was 76%, the “Population Pyknosed Nuclei (%)” value [2] was 47% and 31% and the “Population Tubulin-Different-Phenotype (%)” value [2] was 87% and 92%. For the same molecule, the “Total Cell Count” value [2] was 288 and 266, the “Population Apoptotic (%)” value [3] was 73% and 60% and the “Population Fragmented Nuclei (%)” value [3] was 9% and 10%. For the same molecule, the “Population Healthy Nuclei (%)” value [3] was 83% and 80%, the “Population Hoechst High Intensity Objects (%)” value [3] was 12% and the “Population Membrane Permeable-Phenotype (%)” value [3] was 5% and 1%. The “Population Mitochondria Different-Phenotype (%)” value [3] was 17%, the “Population Mitotic Cells (%)” value [3] was 26% and 40% and the “Population Normal (%)” value [3] was 87%. For the same molecule, the “Population Pyknosed Nuclei (%)” value [3] was 7% and 8%, the “Population Tubulin-Different-Phenotype (%)” value [3] was 70% and 79% and the “Total Cell Count” value [3] was 658 and 751. The “Population Apoptotic (%)” value [4] was 84% and 81%, the “Population Fragmented Nuclei (%)” value [4] was 8% and 3% and the “Population Healthy Nuclei (%)” value [4] was 35% and 51%. The “Population Hoechst High Intensity Objects (%)” value [4] was 22% and 23%, the “Population Membrane Permeable-Phenotype (%)” value [4] was 7% and 5% and the “Population Mitochondria Different-Phenotype (%)” value [4] was 71% and 68%. The “Population Mitotic Cells (%)” value [4] was 15% and 18%, the “Population Normal (%)” value [4] was 77% and 76% and the “Population Pyknosed Nuclei (%)” value [4] was 55% and 44%. The “Population Tubulin-Different-Phenotype (%)” value [4] was 86% and 95%, the “Total Cell Count” value [4] was 363 and 344 and the “Population Apoptotic (%)” value [5] was 41% and 21%. For the same molecule, the “Population Fragmented Nuclei (%)” value [5] was 15% and 16%, the “Population Healthy Nuclei (%)” value [5] was 81% and 79% and the “Population Hoechst High Intensity Objects (%)” value [5] was 16% and 14%. The “Population Membrane Permeable-Phenotype (%)” value [5] was 1% and 3%, the “Population Mitochondria Different-Phenotype (%)” value [5] was 3% and 1% and the “Population Mitotic Cells (%)” value [5] was 58% and 78%. For the same molecule, the “Population Normal (%)” value [5] was 83% and 85%, the “Population Pyknosed Nuclei (%)” value [5] was 3% and the “Population Tubulin-Different-Phenotype (%)” value [5] was 51% and 37%. For the same molecule, the “Total Cell Count” value [5] was 1721 and 1697, the “Population Apoptotic (%)” value [6] was 82% and 77% and the “Population Fragmented Nuclei (%)” value [6] was 8% and 4%. The “Population Healthy Nuclei (%)” value [6] was 22% and 25%, the “Population Hoechst High Intensity Objects (%)” value [6] was 25% and 22% and the “Population Membrane Permeable-Phenotype (%)” value [6] was 4% and 2%. For the same molecule, the “Population Mitochondria Different-Phenotype (%)” value [6] was 55% and 76%, the “Population Mitotic Cells (%)” value [6] was 17% and 22% and the “Population Normal (%)” value [6] was 74% and 77%. For the same molecule, the “Population Pyknosed Nuclei (%)” value [6] was 68% and 69%, the “Population Tubulin-Different-Phenotype (%)” value [6] was 93% and 95% and the “Total Cell Count” value [6] was 374 and 336.
For `CCNc1ccc(-c2nn(-c3ccccc3C)c3c2C(C)Cc2nc(NC(=O)OC)sc2-3)cn1.O=C(O)C(F)(F)F` (configuration not stated), the “Population Apoptotic (%)” value [1] was 69% and 60%, the “Population Fragmented Nuclei (%)” value [1] was 4% and 5% and the “Population Healthy Nuclei (%)” value [1] was 86% and 81%. For the same molecule, the “Population Hoechst High Intensity Objects (%)” value [1] was 11% and 12%, the “Population Membrane Permeable-Phenotype (%)” value [1] was 2% and the “Population Mitochondria Different-Phenotype (%)” value [1] was 45% and 38%. The “Population Mitotic Cells (%)” value [1] was 30% and 39%, the “Population Normal (%)” value [1] was 88% and 87% and the “Population Pyknosed Nuclei (%)” value [1] was 8% and 13%. The “Population Tubulin-Different-Phenotype (%)” value [1] was 74% and 65%, the “Total Cell Count” value [1] was 430 and 487 and the “Population Apoptotic (%)” value [2] was 73% and 72%. For the same molecule, the “Population Fragmented Nuclei (%)” value [2] was 3% and 4%, the “Population Healthy Nuclei (%)” value [2] was 85% and 79% and the “Population Hoechst High Intensity Objects (%)” value [2] was 10%. The “Population Membrane Permeable-Phenotype (%)” value [2] was 3%, the “Population Mitochondria Different-Phenotype (%)” value [2] was 74% and 79% and the “Population Mitotic Cells (%)” value [2] was 26% and 27%. For the same molecule, the “Population Normal (%)” value [2] was 89%, the “Population Pyknosed Nuclei (%)” value [2] was 10% and 16% and the “Population Tubulin-Different-Phenotype (%)” value [2] was 94% and 96%. The “Total Cell Count” value [2] was 308 and 225, the “Population Apoptotic (%)” value [3] was 58% and 82% and the “Population Fragmented Nuclei (%)” value [3] was 5%. For the same molecule, the “Population Healthy Nuclei (%)” value [3] was 82% and 81%, the “Population Hoechst High Intensity Objects (%)” value [3] was 26% and 16% and the “Population Membrane Permeable-Phenotype (%)” value [3] was 0%. For the same molecule, the “Population Mitochondria Different-Phenotype (%)” value [3] was 44% and 63%, the “Population Mitotic Cells (%)” value [3] was 41% and 17% and the “Population Normal (%)” value [3] was 73% and 83%. For the same molecule, the “Population Pyknosed Nuclei (%)” value [3] was 11% and 12%, the “Population Tubulin-Different-Phenotype (%)” value [3] was 72% and 85% and the “Total Cell Count” value [3] was 409 and 322. The “Population Apoptotic (%)” value [4] was 54% and 66%, the “Population Fragmented Nuclei (%)” value [4] was 6% and 5% and the “Population Healthy Nuclei (%)” value [4] was 76% and 74%. For the same molecule, the “Population Hoechst High Intensity Objects (%)” value [4] was 13% and 16%, the “Population Membrane Permeable-Phenotype (%)” value [4] was 1% and the “Population Mitochondria Different-Phenotype (%)” value [4] was 86% and 85%. The “Population Mitotic Cells (%)” value [4] was 45% and 33%, the “Population Normal (%)” value [4] was 86% and 83% and the “Population Pyknosed Nuclei (%)” value [4] was 16% and 19%. The “Population Tubulin-Different-Phenotype (%)” value [4] was 89% and 95%, the “Total Cell Count” value [4] was 234 and 199 and the “Population Apoptotic (%)” value [5] was 75% and 85%. For the same molecule, the “Population Fragmented Nuclei (%)” value [5] was 11%, the “Population Healthy Nuclei (%)” value [5] was 69% and 74% and the “Population Hoechst High Intensity Objects (%)” value [5] was 28% and 29%. The “Population Membrane Permeable-Phenotype (%)” value [5] was 0%, the “Population Mitochondria Different-Phenotype (%)” value [5] was 43% and 50% and the “Population Mitotic Cells (%)” value [5] was 24% and 14%. The “Population Normal (%)” value [5] was 71% and 70%, the “Population Pyknosed Nuclei (%)” value [5] was 19% and 14% and the “Population Tubulin-Different-Phenotype (%)” value [5] was 75% and 80%. For the same molecule, the “Total Cell Count” value [5] was 418 and 399, the “Population Apoptotic (%)” value [6] was 73% and 66% and the “Population Fragmented Nuclei (%)” value [6] was 5% and 3%. For the same molecule, the “Population Healthy Nuclei (%)” value [6] was 86% and 81%, the “Population Hoechst High Intensity Objects (%)” value [6] was 19% and 13% and the “Population Membrane Permeable-Phenotype (%)” value [6] was 2% and 1%. For the same molecule, the “Population Mitochondria Different-Phenotype (%)” value [6] was 83% and 80%, the “Population Mitotic Cells (%)” value [6] was 26% and 33% and the “Population Normal (%)” value [6] was 80% and 86%. For the same molecule, the “Population Pyknosed Nuclei (%)” value [6] was 7% and 15%, the “Population Tubulin-Different-Phenotype (%)” value [6] was 89% and 93% and the “Total Cell Count” value [6] was 239 and 207.
